Bioassay records as filed in PubChem.
Myeloid diff MLP = induction of myeloid progenitor differentiation, primary screen, cell-based, flow cytometry, MLPCN library; ER-HoxA9 myeloid progenitors, lysozyme-GFP differentiation; calls only at 10 µM; 360,000 tested, 1% active; AID 624256, 2012;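 active means normalized GFP-positive differentiation at or above the plate's own cutoff, the solvent-only control mean plus 3 SD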;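 further: cells exposed to compound for four days before flow analysis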
SENP1 inh = human SENP1 catalytic domain inhibitors, primary screen, biochemical, FRET, uHTS. Sentrin-specific protease 1 (Homo sapiens), Q9P0U3. recombinant SENP1 catalytic domain, CyPet-SUMO1-YPet FRET cleavage. inhibition, % at 10 µM. 360,000 tested, 0.21% active. AID 624204, 2012;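 active means inhibition at least 30% at 10 µM, raw YFP signal under a set limit, fluorescence ratio 0.5 to 1.5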;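 further: 0% = enzyme with DMSO and 100% = no enzyme wells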
Target sequence (Q9P0U3 419-644 limits assumed): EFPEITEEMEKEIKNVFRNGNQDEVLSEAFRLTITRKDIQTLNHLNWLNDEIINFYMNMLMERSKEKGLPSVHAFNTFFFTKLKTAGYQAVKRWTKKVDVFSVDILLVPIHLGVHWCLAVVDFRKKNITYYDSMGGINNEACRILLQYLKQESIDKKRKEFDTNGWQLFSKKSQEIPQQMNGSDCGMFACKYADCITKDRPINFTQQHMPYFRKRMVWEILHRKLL
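Test system: hSENP1 catalytic domain, recombinant; Amount: 20 pM final SENP1 enzyme; Medium: Tris pH 8 buffer plus EDTA, NaCl, BME, BSA, NP40, catalase; Schedule: 50 min enzyme reaction, room temperature, light-protected; Technique: FRET fluorescence in CFP and YFP emission channels; Controls: no-enzyme wells low, DMSO-plus-enzyme wells high control.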
DAGLB inh = DAGLB lipase inhibitors, primary screen, biochemical, fluorescence, HTS. inhibition, % at 5.17 µM. AID 504411, 2011. 340,000 tested, 0.059% active. HEK293T DAGLB membrane lysate, EnzChek fluorogenic substrate. Diacylglycerol lipase-beta (Homo sapiens), Q8NCG7; in the data active means inhibition above about 34%;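 further: 0% = enzyme with vehicle and 100% = wells lacking enzyme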
MT1-MMP act inh = blockers of MT1-MMP proenzyme processing, primary screen, HT1080 RFP-PRO-GFP cells, GFP/RFP fluorescence; Matrix metalloproteinase-14 (Homo sapiens), P50281; GFP/RFP ratio fluorescence, overnight; percent of plate control window, DMSO zero; GFP/RFP ratio change, % at 20 µM; 360,000 tested, 0.061% active; AID 651647, 2012;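 active means GFP/RFP ratio change of at least 30% with cell ATP level not reduced by more than half and red fluorescence within 50% of control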
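Assay system: RFP-PRO-GFP reporter HT1080 cells; read-out basis: GFP/RFP fluorescence ratio; benchmarks: DMSO wells and RFP-L50D-GFP cells; doses: 20 µM single dose, 1% DMSO; schedule: overnight cell settling, then overnight compound exposure, 37 °C, 5% CO2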
beta cell repl = inducers of MIN6 beta-cell proliferation, primary screen, ATP luminescence, uHTS; MIN6 cells proliferation, ATPlite luminescence, 48 h; cells starved in 0.2% serum; 100% = growth in 10% serum; proliferation, % at 10 µM; 330,000 tested, 0.29% active;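 active means compounds whose signal lies at least 3.5 SD above the mean of all wells on their plate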;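 further: 0% = DMSO-treated cells in low-serum medium and 100% = 10% serum control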
NRP1-CendR mod = modulators of CendR peptide binding to NRP-1, primary screen, biochemical, fluorescence polarization, uHTS; FAM-RPARPAR peptide binding to NRP-1; AID 602438, 2012; inhibition, % at 25 µM; 360,000 tested, 0.85% active; Neuropilin-1 (Homo sapiens), O14786;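 active means inhibition or corrected inhibition above about 18%, plus a signal ratio from 0.5 to 1.5, limit read from the data, passing the limit was not always enough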
The depositor's hits bear a star; i = inactive; ? = inconclusive; . = no result shown; + = active, no number. The list is not random: actives were taken first. Their share in the collection is about 2.4%.

SMILES	Myeloid diff MLP	SENP1 inh	DAGLB inh	MT1-MMP act inh	beta cell repl	NRP1-CendR mod
COc1ccc(N2CCN(C(=O)CCc3ccccc3OC)CC2)cc1	i	0.4	0.7	2.9	-3.2	4.9
O=C1c2[nH]nc(-c3ccccc3O)c2C(c2ccccc2)N1Cc1ccco1 (stereo unspecified)	+	-1.4	5.0	.	-4.3	5.2
C#CCOCCOCCOCCNc1nc(N2CCN(C(=O)[C@H](CCCN=C(N)N)n3cc(C(N)[C@@H](C)CC)nn3)CC2)nc(N2CCN(C(=O)[C@H](CCC(=O)O)n3cc([C@@H](N)CC(N)=O)nn3)CC2)n1 (stereo partly specified)	+	-3.0	-2.7	3.9	-0.6	5.4
N#Cc1c(N)n(CCNC(=O)c2cccs2)c2nc3ccccc3nc12	+	-33.9	1.7	-4.7	-1.4	-35.4
Cc1ccc2c(c1)-c1cc(C)nn1C(c1sccc1C)N2 (stereo unspecified)	i	-24.9	-8.1	0.3	-4.0	27.2*
COc1ccc(N(Cc2cc3cccc(C)c3[nH]c2=O)S(=O)(=O)c2ccc(OC)cc2)cc1	+	1.5	-4.5	-5.4	-4.5	-2.7
Cc1ccc(CN2CCC(Oc3cccc(C(=O)NCc4cccnc4)c3)CC2)o1	+	-4.9	-0.2	-0.8	-0.5	3.4
O=C(N[C@@H](Cc1c[nH]c2ccccc12)C(=O)O)C1CCN(S(=O)(=O)c2cccs2)CC1	i	-1.1	2.2	-2.7	2.1	-11.5
O=C(O)c1cccnc1SC1CC(=O)N(c2ccccc2)C1=O (stereo unspecified)	i	-1.2	-1.8	-0.2	1.7	-5.7
Nc1sccc1C(=O)NCc1ccccc1	+	-61.7	.	1.7	.	-27.8
CSc1ccc(CN2CCC(C)(Oc3ccc(-n4ccnc4)cc3)C2)cc1 (stereo unspecified)	i	-1.9	.	-2.6	.	4.7
CSc1ccc(C(=O)NCC(c2ccco2)N(C)C)cc1[N+](=O)[O-] (stereo unspecified)	i	-0.1	-0.6	3.5	0.0	1.9
CC(OC(=O)C1=COCCO1)C(=O)Nc1cc(S(=O)(=O)N2CCCCC2)ccc1Cl (stereo unspecified)	i	-5.9	4.0	1.0	0.0	22.7*
CCCc1c(C)nc(N2CCN(c3ccccc3OC)CC2)[nH]c1=O	i	0.8	-2.0	1.9	-2.6	31.9*
Cc1ccc(N(CC(=O)NC(C)(C)C)C(=O)CS(=O)CC(=O)Nc2ccc(F)cc2)cc1 (stereo unspecified)	i	-0.3	1.0	-4.1	1.0	5.0
O=C(N/N=C/c1ccc(N2CCOCC2)s1)c1ccc(O)cc1	i	-73.5	0.3	2.9	.	-14.9
Cc1[nH]c2ccccc2c1/C=N/Nc1nc(Nc2ccccc2)nc(N2CCOCC2)n1	+	-4.0	-0.2	11.7	-5.4	6.6
CC1(C)N=C(N)N=C(N)N1c1cccc(CN)c1	?	-0.2	-0.7	3.2	-0.7	4.0
O=C(CN1C(=O)C(=O)N(Cc2ccccc2)C1=O)Nc1cc(Cl)cc(Cl)c1	i	1.6	0.5	4.5	-2.5	-1.6
O=[N+]([O-])c1cccc(C=NNC(=S)NC23CC4CC(CC(C4)C2)C3)c1	i	2.7	0.9	-1.2	.	7.7
NC(=O)CNC(=O)[C@@H]1CC2(CC(c3ccccc3)=NO2)CN1C(=O)c1ccc(Br)cc1 (stereo partly specified)	i	2.7	-1.8	-3.0	-2.1	15.8
